Test results published in ChEMBL document CHEMBL1154855 (Eur J Med Chem, 2010).
Values after ≈ are worked out from the molar mass of the structure shown.

Columns and labels:
[1] = Cytotoxicity against Feline coronavirus infected cat CRFK cells by trypan blue exclusion method; assay type: cell-based, Felis catus; details: crfk
Procedure, shortened: (§1)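 Uninfected confluent cultures were run in parallel with the infected cultures. Medium was replaced by 1 ml maintenance medium with serial compound concentrations; cell controls received no compound. Cultures were incubated at 37 °C. After 2 and 7 days, compound was withdrawn and viability was determined by trypan blue exclusion.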

in vitro = details: human, HeLa cells
Human alphaherpesvirus 2 = experiment: Antiviral activity against Herpes simplex virus 2 G infected in HEL cells assessed as protection from virus-induced cytopathogenicity after 2 to 3 days by MTT assay; assay type: functional, organism-based; details: Human alphaherpesvirus 2, strain G
Proteus mirabilis = experiment: Antibacterial activity against Proteus mirabilis after 24 hrs by broth microdilution method; assay type: functional
Procedure, shortened: (§2)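 Clinical isolates. Each dilution received 100 μl of 0.5 McFarland fresh culture. Solvent (DMSO), growth and standard controls were included. Tubes were incubated at 37 °C for 24 h. MIC is the highest dilution showing no turbidity. Tests were run in triplicate, with at least two repetitions.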

Coxsackievirus B4 [2] = experiment: Antiviral activity against Human coxsackievirus B4 infected in african green monkey Vero cells assessed as protection from virus-induced cytopathogenicity after 2 days by MTT assay; assay type: functional, organism-based; details: Enterovirus B, 48 h
[3] = Cytotoxicity against Feline herpesvirus infected cat CRFK cells by trypan blue exclusion method; assay type: cell-based, Felis catus; details: crfk; procedure, shortened: as §1
HEL [4] = experiment: Cytotoxicity against Vaccinia virus infected HEL cells by trypan blue exclusion method; assay type: cell-based; details: human, hel; procedure, shortened: as §1
Human alphaherpesvirus 1 [5] = experiment: Antiviral activity against acyclovir-sensitive Herpes simplex virus 1 KOS infected in HEL cells assessed as protection from virus-induced cytopathogenicity after 2 to 3 days by MTT assay; assay type: functional, organism-based; details: Human alphaherpesvirus 1, KOS
Sindbis virus = experiment: Antiviral activity against Sindbis virus infected in african green monkey Vero cells assessed as protection from virus-induced cytopathogenicity after 2 to 3 days by MTT assay; assay type: functional, organism-based
[6] = tested on: Human immunodeficiency virus 1; experiment: Antiviral activity against HIV1 3B-infected in human MT4 cells assessed as protection from virus-induced cytopathogenicity after 5 days by MTT assay; assay type: functional, organism-based; details: Human immunodeficiency virus 1, 3B, MT4, 120 h
Procedure, shortened: (§3)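 MT-4 cells at 3 × 10^4 per well were infected with HIV (IIIB or ROD) at 50% cell culture infective doses. Graded compound concentrations were added immediately after infection. Plates were incubated for 5 days at 37 °C and viable cells were counted by MTT.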

HEL [7] = experiment: Cytotoxicity against Herpes simplex virus 1 KOS infected HEL cells by trypan blue exclusion method; assay type: cell-based; details: human, hel; procedure, shortened: as §1
HEL [8] = experiment: Cytotoxicity against acyclovir-sensitive Herpes simplex virus 1 KOS infected HEL cells by trypan blue exclusion method; assay type: cell-based; details: human; procedure, shortened: as §1
MDCK [9] = experiment: Cytotoxicity against Influenza A virus subtype H3N2 infected MDCK cells by trypan blue exclusion method; assay type: cell-based, Canis lupus familiaris; details: dog
Klebsiella pneumoniae = experiment: Antibacterial activity against Klebsiella pneumoniae after 24 hrs by broth microdilution method; assay type: functional; procedure, shortened: as §2
Vero [10] = experiment: Cytotoxicity against Human coxsackievirus B4 infected african green monkey Vero cells by trypan blue exclusion method; assay type: cell-based; details: chlorocebus sabaeus, vero; procedure, shortened: as §1
Escherichia coli = experiment: Antibacterial activity against Escherichia coli after 24 hrs by broth microdilution method; assay type: functional; procedure, shortened: as §2
Influenza B virus = experiment: Antiviral activity against Influenza B virus infected in MDCK cells assessed as protection from virus-induced cytopathogenicity after 6 to 7 days by MTT assay; assay type: functional, organism-based
HeLa [11] = experiment: Cytotoxicity against Human coxsackievirus B4 infected human HeLa cells by trypan blue exclusion method; assay type: cell-based; details: hela; procedure, shortened: as §1
[12] = tested on: Vesicular stomatitis virus; experiment: Antiviral activity against VSV infected in human HeLa cells assessed as protection from virus-induced cytopathogenicity after 1 to 2 days by MTT assay; assay type: functional, organism-based
Punta Toro virus = experiment: Antiviral activity against Punta Toro virus infected in african green monkey Vero cells assessed as protection from virus-induced cytopathogenicity by MTT assay; assay type: functional, organism-based
Streptococcus viridans = experiment: Antibacterial activity against Streptococcus viridans after 24 hrs by broth microdilution method; assay type: functional; procedure, shortened: as §2
Influenza A virus [13] = experiment: Antiviral activity against Influenza A virus H1N1 infected in MDCK cells assessed as protection from virus-induced cytopathogenicity after 6 to 7 days by MTT assay; assay type: functional, organism-based
[14] = Cytotoxicity against HIV1 3B-infected human MT4 cells by MTT assay; assay type: cell-based; details: MT4 cells infected with HIV-1 3B
Procedure, shortened: (§4)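 MT-4 cells (3 × 10^4 per well) were cultured in microdilution trays with various concentrations of compound, then incubated 5 days at 37 °C, and viable cell number was read by MTT.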

[15] = tested on: Respiratory syncytial virus; experiment: Antiviral activity against Respiratory syncytial virus infected in human HeLa cells assessed as protection from virus-induced cytopathogenicity after 4 days by MTT assay; assay type: functional, organism-based; details: 96 h
HEL [16] = experiment: Cytotoxicity against Herpes simplex virus 2 G infected HEL cells by trypan blue exclusion method; assay type: cell-based; details: human, hel; procedure, shortened: as §1
HEL [17] = experiment: Cytotoxicity against VSV infected HEL cells by trypan blue exclusion method; assay type: cell-based; details: human, hel; procedure, shortened: as §1
Influenza A virus [18] = experiment: Antiviral activity against Influenza A virus H3N2 infected in MDCK cells assessed as protection from virus-induced cytopathogenicity after 6 to 7 days by MTT assay; assay type: functional, organism-based
Vero [19] = experiment: Cytotoxicity against PIV 3 infected african green monkey Vero cells by trypan blue exclusion method; assay type: cell-based; details: chlorocebus sabaeus, vero; procedure, shortened: as §1
[20] = tested on: Vesicular stomatitis virus; experiment: Antiviral activity against VSV infected in HEL cells assessed as protection from virus-induced cytopathogenicity after 1 to 2 days by MTT assay; assay type: functional, organism-based
Human respirovirus 3 = experiment: Antiviral activity against PIV 3 infected in african green monkey Vero cells assessed as protection from virus-induced cytopathogenicity after 6 to 7 days by MTT assay; assay type: functional, organism-based; details: Human respirovirus 3, Vero
Vero [21] = experiment: Cytotoxicity against Sindbis virus infected african green monkey Vero cells by trypan blue exclusion method; assay type: cell-based; details: chlorocebus sabaeus, vero; procedure, shortened: as §1
HeLa [22] = experiment: Cytotoxicity against Respiratory syncytial virus infected human HeLa cells by trypan blue exclusion method; assay type: cell-based; details: hela; procedure, shortened: as §1
HeLa [23] = experiment: Cytotoxicity against VSV infected human HeLa cells by trypan blue exclusion method; assay type: cell-based; details: hela; procedure, shortened: as §1
MDCK [24] = experiment: Cytotoxicity against Influenza B virus infected MDCK cells by trypan blue exclusion method; assay type: cell-based, Canis lupus familiaris; details: dog
Felid alphaherpesvirus 1 = experiment: Antiviral activity against Feline herpesvirus infected in cat CRFK cells assessed as protection from virus-induced cytopathogenicity by MTT assay; assay type: functional, organism-based; details: Felid alphaherpesvirus 1, CRFK
Human alphaherpesvirus 1 [25] = experiment: Antiviral activity against Herpes simplex virus 1 KOS infected in HEL cells assessed as protection from virus-induced cytopathogenicity after 2 to 3 days by MTT assay; assay type: functional, organism-based; details: Human alphaherpesvirus 1, KOS
[26] = tested on: Mammalian orthoreovirus 1; experiment: Antiviral activity against Reovirus 1 infected in african green monkey Vero cells assessed as protection from virus-induced cytopathogenicity after 6 to 7 days by MTT assay; assay type: functional, organism-based; details: Mammalian orthoreovirus 1, Vero
Coxsackievirus B4 [27] = experiment: Antiviral activity against Human coxsackievirus B4 infected in human HeLa cells assessed as protection from virus-induced cytopathogenicity after 2 days by MTT assay; assay type: functional, organism-based; details: Enterovirus B, 48 h
Vero [28] = experiment: Cytotoxicity against Punta Toro virus infected african green monkey Vero cells by trypan blue exclusion method; assay type: cell-based; details: chlorocebus sabaeus, vero; procedure, shortened: as §1
[29] = tested on: Human immunodeficiency virus 2; experiment: Antiviral activity against HIV2 ROD infected in human MT4 cells assessed as protection from virus-induced cytopathogenicity after 5 days by MTT assay; assay type: functional, organism-based; details: Human immunodeficiency virus 2, ISOLATE ROD, MT4, 120 h; procedure, shortened: as §3
Vero [30] = experiment: Cytotoxicity against Reovirus 1 infected african green monkey Vero cells by trypan blue exclusion method; assay type: cell-based; details: chlorocebus sabaeus, vero; procedure, shortened: as §1
Feline coronavirus = experiment: Antiviral activity against Feline coronavirus infected in cat CRFK cells assessed as protection from virus-induced cytopathogenicity by MTT assay; assay type: functional, organism-based; details: Alphacoronavirus 1, CRFK
[31] = Cytotoxicity against HIV2 ROD infected human MT4 cells by MTT assay; assay type: cell-based; details: MT4 cells infected with HIV-2 ROD; procedure, shortened: as §4
[32] = Selectivity index, ratio of CC50 for HIV2 ROD infected human MT4 cells to IC50 for […] ROD; assay type: functional

COc1cc(/C=C/C(=O)CC(=O)/C=C/c2ccc(OC(=O)[C@H](Cc3ccccc3)NC(=O)[C@@H](N)Cc3c[nH]c4ccccc34)c(OC)c2)ccc1OC(=O)[C@H](Cc1ccccc1)NC(=O)[C@@H](N)Cc1c[nH]c2ccccc12
CC50 [1]: > 0.096 µM | selectivity ratio (in vitro): 9 | EC50 (Human alphaherpesvirus 2): > 0.038 µM | MIC (Proteus mirabilis): 0.43 µM (≈ 0.445 µg/mL) | EC50 (Coxsackievirus B4 [2]): > 0.019 µM | CC50 [3]: > 0.096 µM | CC50 (HEL [4]): 0.019 µM | EC50 (Human alphaherpesvirus 1 [5]): > 0.038 µM | EC50 (Sindbis virus): > 0.019 µM | IC50 [6]: 0.094 µM | CC50 (HEL [7]): 0.096 µM | CC50 (HEL [8]): 0.019 µM | CC50 (MDCK [9]): 0.046 µM | MIC (Klebsiella pneumoniae): 0.43 µM (≈ 0.445 µg/mL) | CC50 (Vero [10]): 0.096 µM | MIC (Escherichia coli): 0.43 µM (≈ 0.445 µg/mL) | EC50 (Influenza B virus): > 0.096 µM | CC50 (HeLa [11]): 0.096 µM | EC50 [12]: 0.011 µM | EC50 (Punta Toro virus): > 0.019 µM | MIC (Streptococcus viridans): 0.43 µM (≈ 0.445 µg/mL) | EC50 (Influenza A virus [13]): > 0.096 µM | CC50 [14]: > 0.094 µM | EC50 [15]: > 0.019 µM | CC50 (HEL [16]): 0.019 µM | CC50 (HEL [17]): 0.019 µM | EC50 (Influenza A virus [18]): > 0.096 µM | CC50 (Vero [19]): 0.019 µM | EC50 [20]: > 0.038 µM | EC50 (Human respirovirus 3): > 0.038 µM | CC50 (Vero [21]): 0.096 µM | CC50 (HeLa [22]): 0.096 µM | CC50 (HeLa [23]): 0.096 µM | CC50 (MDCK [24]): 0.046 µM | EC50 (Felid alphaherpesvirus 1): > 0.096 µM | EC50 (Human alphaherpesvirus 1 [25]): > 0.019 µM | EC50 [26]: > 0.019 µM | EC50 (Coxsackievirus B4 [27]): > 0.019 µM | CC50 (Vero [28]): 0.096 µM | IC50 [29]: 0.107 µM | CC50 (Vero [30]): 0.096 µM | EC50 (Feline coronavirus): > 0.096 µM | CC50 [31]: > 0.107 µM | Ratio CC50/IC50 [32]: <1
